One assay has as its system Pseudomonas aeruginosa. Nature of the assay: Tested for minimum inhibitory concentration against Pseudomonas aeruginosa 32121. Type of assay: functional. Summed up: (§1)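 Twofold broth microdilution in Mueller-Hinton broth, inoculum approximately 10^6 cfu/mL. Plates incubated 18 h at 37 °C. MIC taken as the lowest concentration preventing visible bacterial growth.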
Another assay has as its system Streptococcus pyogenes. Nature of the assay: Tested for minimum inhibitory concentration against Streptococcus pyogenes G-36. Type of assay: functional. The procedure, abridged: as §1
Assay [1] relates to Staphylococcus aureus. Nature of the assay: Tested for minimum inhibitory concentration against Staphylococcus aureus Smith. It counts as functional. Summed up: as §1
In a further assay the test system is Enterococcus faecalis. Description: Tested for minimum inhibitory concentration against Enterococcus faecalis ATCC 19433. It counts as functional. Summed up: as §1
In assay [2] the test system is Staphylococcus aureus. Nature of the assay: Tested for minimum inhibitory concentration against Staphylococcus aureus 209P. Type of assay: functional. The procedure, abridged:
as §1

The test system of assay [3] is Staphylococcus epidermidis. Description: Tested for minimum inhibitory concentration against Staphylococcus epidermidis 56556. Type of assay: functional. The procedure, abridged:
as §1

A further assay concerns Klebsiella pneumoniae. Nature of the assay: Tested for minimum inhibitory concentration against Klebsiella pneumoniae. It counts as functional. Summed up: as §1
Another assay deals with Proteus vulgaris. Description: Tested for minimum inhibitory concentration against Proteus vulgaris 08601. It counts as functional. The procedure, abridged: as §1
The next assay has as its system Enterobacter cloacae. Nature of the assay: Tested for minimum inhibitory concentration against Enterobacter cloacae 03400. It counts as functional. Summed up:
as §1

Assay [4] deals with Escherichia coli. Description: Tested for minimum inhibitory concentration against Escherichia coli NIHJ. It counts as functional. The procedure, abridged:
as §1

The target of assay [5] is DNA gyrase (Escherichia coli) (UniProt P0AES6+P0AES4). Description: Dose required to inhibit DNA gyrase in Escherichia coli. Type of assay: protein-complex assay.
Assay [6] has as its system Escherichia coli. Description: Tested for minimum inhibitory concentration against Escherichia coli KL-16. It counts as functional. Summed up: as §1
[7] abbreviates: Proteus vulgaris, read-out: MIC.
The mark [8] stands for this setting: Escherichia coli, read-out: MIC.
Setting [9] is: Klebsiella pneumoniae, read-out: MIC.
Setting [10] is: Staphylococcus aureus, read-out: MIC.

Converted amounts (≈) assume the structure as drawn. Where only a bound is given, the exact number is not on record here.

This note sets out measurements from ChEMBL document CHEMBL1127078, “Fluorocyclopropyl quinolones. 1. Synthesis and structure-activity relationships of 1-(2-fluorocyclopropyl)-3-pyridonecarboxylic acid antibacterial agents” (J Med Chem, 1993).

The MIC is the lowest concentration that inhibits growth of the organism. Consider `O=C(O)c1cn(C2CC2F)c2cc(N3CCNCC3)c(F)cc2c1=O` (stereo in doubt; 25), for which the minimal inhibitory concentration (MIC) is 0.1 µg/mL (≈ 0.286 µM) in the assay on Pseudomonas aeruginosa; 50 µg/mL (≈ 143 µM) against Streptococcus pyogenes; 0.39 µg/mL (≈ 1.12 µM) in the assay with Staphylococcus aureus [1]; 12.5 µg/mL (≈ 35.8 µM) in the assay on Enterococcus faecalis; 0.78 µg/mL (≈ 2.23 µM) in the assay with Staphylococcus aureus [2]; 0.78 µg/mL (≈ 2.23 µM) in assay [3]. Also, the minimum inhibitory concentration (MIC) in the assay on Klebsiella pneumoniae was 0.1 µg/mL (≈ 0.286 µM).

For the compound `C[C@H]1CN(c2c(F)cc3c(=O)c(C(=O)O)cn(C4CC4F)c3c2F)CCN1` (stereo in doubt; 33), the MIC is 0.39 µg/mL (≈ 1.02 µM) in the assay with Pseudomonas aeruginosa; not above 0.05 µg/mL with Proteus vulgaris (setting [7]); 50 µg/mL (≈ 131 µM) against Streptococcus pyogenes; not above 0.05 µg/mL against Enterobacter cloacae; 0.78 µg/mL (≈ 2.05 µM) in the assay with Staphylococcus aureus [1]; 12.5 µg/mL (≈ 32.8 µM) in the assay with Enterococcus faecalis. The minimum inhibitory concentration (MIC) against Staphylococcus aureus [2] was 1.56 µg/mL (≈ 4.09 µM); in assay [3], 3.13 µg/mL (≈ 8.21 µM); in the assay with Escherichia coli [4] (setting [8]), not above 0.05 µg/mL; in the assay with Klebsiella pneumoniae (setting [9]), 0.1 µg/mL (≈ 0.262 µM).

Consider `CN1CCN(c2cc3c(cc2F)c(=O)c(C(=O)O)cn3[C@@H]2C[C@@H]2F)CC1` (stereo in doubt; 38), for which the ID50 in assay [5] stood at 0.18 µg/mL (≈ 0.495 µM).

With `CN1CCN(c2c(F)cc3c(=O)c(C(=O)O)cn(C4CC4F)c3c2F)CC1` (stereo in doubt; 30), the MIC against Pseudomonas aeruginosa is 0.1 µg/mL (≈ 0.262 µM); against Streptococcus pyogenes it was 3.13 µg/mL (≈ 8.21 µM); with Staphylococcus aureus [1], “<=0.05 ug ml-1”; in the assay with Enterococcus faecalis, 0.78 µg/mL (≈ 2.05 µM); against Staphylococcus aureus [2], 0.1 µg/mL (≈ 0.262 µM); in [3], 0.2 µg/mL (≈ 0.524 µM). In addition, the MIC result with Klebsiella pneumoniae is “<=0.05 ug ml-1”.

On to `O=C(O)c1cn(C2CC2F)c2c(F)c(N3CCNCC3)c(F)cc2c1=O` (stereo in doubt; 29), for which the MIC against Pseudomonas aeruginosa was 0.39 µg/mL (≈ 1.06 µM); with Proteus vulgaris (setting [7]), not above 0.05 µg/mL; with Streptococcus pyogenes it was 50 µg/mL (≈ 136 µM); with Enterobacter cloacae, not above 0.05 µg/mL; against Staphylococcus aureus [1], 0.78 µg/mL (≈ 2.12 µM); in the assay with Enterococcus faecalis, 25 µg/mL (≈ 68.1 µM). In addition, the MIC with Staphylococcus aureus [2] was 1.56 µg/mL (≈ 4.25 µM); in assay [3], 3.13 µg/mL (≈ 8.52 µM); in the assay with Escherichia coli [4] (setting [8]) it was 0.1 µg/mL (≈ 0.272 µM); in the assay on Klebsiella pneumoniae it was 0.2 µg/mL (≈ 0.544 µM).

For `CN1CCN(c2nc3c(cc2F)c(=O)c(C(=O)O)cn3C2CC2F)CC1` (stereo in doubt; 36), the MIC against Pseudomonas aeruginosa was determined as 0.2 µg/mL (≈ 0.549 µM); against Proteus vulgaris it was 0.2 µg/mL (≈ 0.549 µM); in the assay on Streptococcus pyogenes it was 6.25 µg/mL (≈ 17.2 µM); in the assay with Staphylococcus aureus [1], 0.2 µg/mL (≈ 0.549 µM); in the assay with Enterococcus faecalis, 1.56 µg/mL (≈ 4.28 µM); against Staphylococcus aureus [2], 0.39 µg/mL (≈ 1.07 µM). The MIC is 0.39 µg/mL (≈ 1.07 µM) in assay [3] and 0.2 µg/mL (≈ 0.549 µM) in the assay with Klebsiella pneumoniae.

Consider `CN1CCN(c2cc3c(cc2F)c(=O)c(C(=O)O)cn3C2CC2F)CC1` (stereo in doubt; 27) [listing 1 of 2 here], for which the minimum inhibitory concentration (MIC) was 0.39 µg/mL (≈ 1.07 µM) with Pseudomonas aeruginosa; 0.1 µg/mL (≈ 0.275 µM) in the assay on Proteus vulgaris; 50 µg/mL (≈ 138 µM) against Streptococcus pyogenes; 0.39 µg/mL (≈ 1.07 µM) in the assay with Staphylococcus aureus [1]; 12.5 µg/mL (≈ 34.4 µM) in the assay on Enterococcus faecalis; 0.78 µg/mL (≈ 2.15 µM) with Staphylococcus aureus [2]. For the same compound, the minimal inhibitory concentration (MIC) stood at 0.1 µg/mL (≈ 0.275 µM) against Escherichia coli [6], 0.78 µg/mL (≈ 2.15 µM) in [3] and 0.2 µg/mL (≈ 0.55 µM) with Klebsiella pneumoniae.

`CN1CCN(c2cc3c(cc2F)c(=O)c(C(=O)O)cn3[C@@H]2C[C@@H]2F)CC1` (stereo in doubt; 39): the ID50 in assay [5] was 0.34 µg/mL (≈ 0.936 µM).

In the case of `CN1CCN(c2cc3c(cc2F)c(=O)c(C(=O)O)cn3C2CC2F)CC1` (stereo in doubt; 27) [listing 2 of 2 here], the ID50 in assay [5] was determined as 0.92 µg/mL (≈ 2.53 µM).

With `O=C(O)c1cn(C2CC2)c2cc(N3CCNCC3)c(F)cc2c1=O` [CIPROFLOXACIN], the minimal inhibitory concentration (MIC) is not above 0.05 µg/mL in the assay on Pseudomonas aeruginosa (Pseudomonas aeruginosa, read-out: MIC); not above 0.05 µg/mL with Proteus vulgaris (setting [7]); not above 0.05 µg/mL in the assay with Staphylococcus aureus [1] (setting [10]); 0.78 µg/mL (≈ 2.35 µM) in the assay with Enterococcus faecalis (Enterococcus faecalis, ATCC 19433, read-out: MIC); 0.1 µg/mL (≈ 0.302 µM) with Staphylococcus aureus [2] (setting [10]); 0.025 µg/mL (≈ 0.0754 µM) in the assay with Escherichia coli [6] (setting [8]). For the same compound, the MIC in assay [3] (Staphylococcus epidermidis, read-out: MIC) was 0.2 µg/mL (≈ 0.604 µM); against Escherichia coli [4] it was not above 0.05 µg/mL; with Klebsiella pneumoniae (setting [9]), not above 0.05 µg/mL. The same compound returned an ID50 in [5] of 0.13 µg/mL (≈ 0.392 µM).

In the case of `CN1CCN(c2nc3c(cc2F)c(=O)c(C(=O)O)cn3C2CC2F)CC1` (stereo in doubt; 37), the minimum inhibitory concentration (MIC) was 0.78 µg/mL (≈ 2.14 µM) in the assay on Pseudomonas aeruginosa; 0.2 µg/mL (≈ 0.549 µM) in the assay on Proteus vulgaris (setting [7]); 25 µg/mL (≈ 68.6 µM) in the assay with Streptococcus pyogenes; not above 0.05 µg/mL in the assay on Enterobacter cloacae; 0.78 µg/mL (≈ 2.14 µM) in the assay with Staphylococcus aureus [1]; 25 µg/mL (≈ 68.6 µM) against Enterococcus faecalis. The MIC in the assay on Staphylococcus aureus [2] is 1.56 µg/mL (≈ 4.28 µM); in assay [3], 1.56 µg/mL (≈ 4.28 µM); with Escherichia coli [4] (setting [8]) it was not above 0.05 µg/mL; in the assay with Klebsiella pneumoniae (setting [9]), 0.2 µg/mL (≈ 0.549 µM).

With `C[C@@H]1CN(c2c(F)cc3c(=O)c(C(=O)O)cn(C4CC4F)c3c2F)CCN1` (stereo in doubt; 34), the minimal inhibitory concentration (MIC) against Pseudomonas aeruginosa was 0.1 µg/mL (≈ 0.262 µM); against Proteus vulgaris it was “<=0.05 ug ml-1”; in the assay on Streptococcus pyogenes, 0.78 µg/mL (≈ 2.05 µM); with Enterobacter cloacae it was not above 0.05 µg/mL; with Staphylococcus aureus [1], not above 0.05 µg/mL; in the assay with Enterococcus faecalis, 0.78 µg/mL (≈ 2.05 µM). Besides, the minimal inhibitory concentration (MIC) with Staphylococcus aureus [2] was 0.1 µg/mL (≈ 0.262 µM); in assay [3] it was 0.2 µg/mL (≈ 0.524 µM); in the assay on Escherichia coli [4] (setting [8]) it was not above 0.05 µg/mL; with Klebsiella pneumoniae (setting [9]) it was 0.1 µg/mL (≈ 0.262 µM).

On to `C[C@H]1CN(c2c(F)cc3c(=O)c(C(=O)O)cn(C4CC4F)c3c2F)CCN1` (stereo in doubt; 32), for which the minimal inhibitory concentration (MIC) in the assay with Pseudomonas aeruginosa was 0.1 µg/mL (≈ 0.262 µM); against Streptococcus pyogenes, 1.56 µg/mL (≈ 4.09 µM); in the assay on Staphylococcus aureus [1], “<=0.05 ug ml-1”; with Enterococcus faecalis, 0.78 µg/mL (≈ 2.05 µM); against Staphylococcus aureus [2], 0.1 µg/mL (≈ 0.262 µM); in [3], 0.2 µg/mL (≈ 0.524 µM). Moreover, the minimal inhibitory concentration (MIC) entry in the assay on Klebsiella pneumoniae was “<=0.05 ug ml-1”.

In turn, `CN1CCN(c2cc3c(cc2F)c(=O)c(C(=O)O)cn3C2CC2F)CC1` (stereo in doubt; 26) registered an ID50 in assay [5] of 0.31 µg/mL (≈ 0.853 µM).

With `CN1CCN(c2c(F)cc3c(=O)c(C(=O)O)cn(C4CC4F)c3c2F)CC1` (stereo in doubt; 31), the minimum inhibitory concentration (MIC) is 0.78 µg/mL (≈ 2.05 µM) in the assay on Pseudomonas aeruginosa; not above 0.05 µg/mL with Proteus vulgaris (setting [7]); 100 µg/mL (≈ 262 µM) against Streptococcus pyogenes; not above 0.05 µg/mL in the assay on Enterobacter cloacae; 1.56 µg/mL (≈ 4.09 µM) with Staphylococcus aureus [1]; 25 µg/mL (≈ 65.6 µM) in the assay with Enterococcus faecalis. In addition, the MIC against Staphylococcus aureus [2] is 1.56 µg/mL (≈ 4.09 µM); in assay [3] it was 3.13 µg/mL (≈ 8.21 µM); in the assay with Escherichia coli [4] (setting [8]), not above 0.05 µg/mL; against Klebsiella pneumoniae it was 0.2 µg/mL (≈ 0.524 µM).

Take `C[C@@H]1CN(c2c(F)cc3c(=O)c(C(=O)O)cn(C4CC4F)c3c2F)CCN1` (stereo in doubt; 35): the minimum inhibitory concentration (MIC) in the assay with Pseudomonas aeruginosa is 0.78 µg/mL (≈ 2.05 µM); against Proteus vulgaris, 0.2 µg/mL (≈ 0.524 µM); in the assay on Streptococcus pyogenes it was 50 µg/mL (≈ 131 µM); in the assay on Staphylococcus aureus [1] (setting [10]), 0.78 µg/mL (≈ 2.05 µM); in the assay with Enterococcus faecalis, 12.5 µg/mL (≈ 32.8 µM); against Staphylococcus aureus [2], 1.56 µg/mL (≈ 4.09 µM). For the same compound, the MIC in [3] amounted to 3.13 µg/mL (≈ 8.21 µM); against Klebsiella pneumoniae, 0.2 µg/mL (≈ 0.524 µM).

Take `O=C(O)c1cn(C2CC2F)c2c(F)c(N3CCNCC3)c(F)cc2c1=O` (stereo in doubt; 28): the MIC result against Pseudomonas aeruginosa is “<=0.05 ug ml-1”; against Streptococcus pyogenes, 0.78 µg/mL (≈ 2.12 µM); against Staphylococcus aureus [1] it was 0.1 µg/mL (≈ 0.272 µM); against Enterococcus faecalis it was 1.56 µg/mL (≈ 4.25 µM); in the assay with Staphylococcus aureus [2] it was 0.1 µg/mL (≈ 0.272 µM); in [3], 0.2 µg/mL (≈ 0.544 µM). Besides, the MIC result in the assay on Escherichia coli [4] and in the assay on Klebsiella pneumoniae was “<=0.05 ug ml-1” throughout.
